The source of these data is ChEMBL document CHEMBL4330180, “Identification of Portimine B, a New Cell Permeable Spiroimine That Induces Apoptosis in Oral Squamous Cell Carcinoma” (ACS Med Chem Lett, 2019).

pIC50: −log10 of the molar value. Active and inactive are the calls of the source. The calls are words filed in the database; no cut-off is given here.

The nature of series [1]: Permeability of the compound at 100 uM after 6 hrs by PAMPA. Type of series: ADME. On the technique in general: PAMPA measures passive passage across an artificial lipid membrane.
The test system of series [2] is UMSCC23. Put plainly: Induction of apoptosis in human UMSCC23 cells assessed as increase in NOXA mRNA expression at antiproliferative IC50 over 36 hrs by RT-qPCR analysis. Type of series: functional, cell-based. The essentials:
(§1)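 OCSCC cultures treated at the IC50 from the ATP proliferation assay. cDNA libraries were made from the treated cells and analysed for apoptotic transcripts by Taqman RT-qPCR. Three independent experiments were run, each in triplicate, with error bars given as SEM.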

Series [3] concerns HN12. Briefly: Induction of apoptosis in human HN12 cells assessed as increase in GADD45alpha mRNA expression at antiproliferative IC50 over 36 hrs by RT-qPCR analysis. Format: functional, cell-based. The method in brief: as §1
For orientation: Quantitative PCR measures a nucleic acid by following its amplification.

The subject of series [4] is UMSCC23. Put plainly: Induction of apoptosis in human UMSCC23 cells assessed as increase in DR5 mRNA expression at antiproliferative IC50 over 36 hrs by RT-qPCR analysis. Type of series: functional, cell-based. The method in brief: as §1
The nature of series [5]: (§2) Antiproliferative activity against human HN12 cells after 48 hrs by ATP-based Cell Titer-Glo assay. As to conditions: HN12, 48 h. Format: functional. The essentials:
(§3)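 OCSCC cells cultured with increasing concentrations of purified compound (98% by UPLC-PDA). Read-out was ATP-based luminescent proliferation. Exposure is given as 48 h in the figure legend and 36 h in the text. IC50 values were taken from the dose-response curves. Error bars are SD.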
In general terms: Cellular ATP, detected with luciferase, serves as a proxy for viable cell number.

Series [6] has as its system UMSCC23. Put plainly: Induction of apoptosis in human UMSCC23 cells assessed as increase in GADD45alpha mRNA expression at antiproliferative IC50 over 36 hrs by RT-qPCR analysis. Format: functional, cell-based. The essentials: as §1
The test system of series [7] is HN12. Put plainly: Induction of apoptosis in human HN12 cells assessed as increase in Bcl2 mRNA expression at antiproliferative IC50 over 36 hrs by RT-qPCR analysis. Type of series: functional, cell-based. The method in brief:
as §1

For series [8], the system named is UMSCC23. Briefly: Induction of apoptosis in human UMSCC23 cells assessed as increase in Bcl2 mRNA expression at antiproliferative IC50 over 36 hrs by RT-qPCR analysis. Type of series: functional, cell-based. The method in brief: as §1
For series [9], the system named is HN12. Put plainly: Induction of apoptosis in human HN12 cells assessed as increase in NOXA mRNA expression at antiproliferative IC50 over 36 hrs by RT-qPCR analysis. Format: functional, cell-based. The essentials: as §1
Series [10] relates to HN12. Put plainly: Induction of apoptosis in human HN12 cells assessed as genomic DNA laddering after 48 hrs by agarose gel electrophoresis method. Type of series: functional, cell-based. The essentials: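 HN12 cells treated for 48 h at the proliferation-assay IC50 and at a semilog dose above and below it. Genomic DNA was resolved electrophoretically and scored for laddering.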

For series [11], the system named is UMSCC23. Put plainly: Antiproliferative activity against human UMSCC23 cells after 48 hrs by ATP-based Cell Titer-Glo assay. Particulars: for pIC50: UMSCC23, 48 h. Type of series: functional. The essentials: as §3
The subject of series [12] is HN12. Put plainly: Induction of apoptosis in human HN12 cells assessed as increase in DR5 mRNA expression at antiproliferative IC50 over 36 hrs by RT-qPCR analysis. Format: functional, cell-based. The essentials:
as §1

In series [13] the test system is HN12. Described as §2. Type of series: functional. The method in brief: as §3

The pIC50 is −log10 of the IC50, conventionally taken in molar units. Compound `C=CC1=C[C@@H]2[C@@H]3O[C@](O)(CC[C@H](O)[C@@H](C)C[C@@H](O)C3=O)CC(=O)C3=NCC[C@@]32CC1` registered a permeability in series [1] of 35%. Also, the outcome in the series on UMSCC23 [2], with HN12 [3], in the series with UMSCC23 [4], in the series on UMSCC23 [6], with HN12 [7] and with UMSCC23 [8] was Active. In addition, the result with HN12 [9], in the series with HN12 [10] and with HN12 [12] was Active. The pIC50 in [5] is 6.93; in the series on UMSCC23 [11], 6.64.

`C=CC1=C[C@@H]2[C@@H]3O[C@]4(CC[C@H](O4)[C@@H](C)C[C@@H](O)C3=O)C[C@H](O)C3=NCC[C@@]32CC1`: the permeability in series [1] is recorded as 54%. Besides, the outcome with UMSCC23 [2], in the series on HN12 [3], with UMSCC23 [4], in the series on UMSCC23 [6], in the series with HN12 [7] and in the series on UMSCC23 [8] was Active. The result in the series with HN12 [9], with HN12 [10] and with HN12 [12] was Active. Besides, the Activity entry with HN12 [13] and in the series on UMSCC23 [11] was “Dose-dependent effect” each time. In addition, the pIC50 was 8.55 in series [5] and 8.49 in the series with UMSCC23 [11].

In the case of `C[C@]12C=CC(=O)C=C1CC[C@@H]1[C@@H]2C(=O)C[C@@]2(C)[C@H]1CC[C@]2(O)C(=O)CO` [PREDNISONE], the permeability in series [1] was 12%.
